According to ChEMBL document CHEMBL2177098, “Synthesis and evaluation of novel ¹⁸F labeled 2-pyridinylbenzoxazole and 2-pyridinylbenzothiazole derivatives as ligands for positron emission tomography (PET) imaging of β-amyloid plaques” (J Med Chem, 2012):

Columns and labels:
Brain [1] = assay: Drug uptake in ICR mouse brain at 370 kBq/100 ul, iv at 2 mins by gamma-counting analysis; assay type: ADME, organism-based; conditions: in vivo
Method in brief: (§1)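 Male ICR mice (5 weeks, about 20 g) got 18F tracer in saline (370 KBq per 100 μL) via tail vein; n = 5 per time point, killed at 2, 10, 30, 60 min. Organs weighed and γ-counted; percent dose per gram wet tissue from comparison with diluted injectate aliquots.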

Liver [2] = assay: Drug uptake in ICR mouse liver at 370 kBq/100 ul, iv at 30 mins by gamma-counting analysis; assay type: ADME, organism-based; conditions: in vivo, 0.5 h; method in brief: as §1
[3] = Displacement of [125I]-IMPY from amyloid beta (1 to 42) fibrils after 2 hrs by gamma-counting analysis
Method in brief: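 Competition binding with aggregated Aβ1-42 fibrils and [125I]IMPY (60000−100000 cpm/100 μL) in 0.05% BSA (1 mL total); inhibitors 10⁻⁴−10^−8.5 M in ethanol. Incubated 37 °C for 2 h, then GF/B vacuum filtration with PBS (0.02 M, pH 7.4) washes and γ counting. Three repeats; IC50 converted to Ki by Cheng−Prusoff.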

Blood [4] = assay: Drug uptake in ICR mouse blood at 370 kBq/100 ul, iv at 10 mins by gamma-counting analysis; assay type: ADME, organism-based; conditions: in vivo; method in brief: as §1
Kidney [5] = assay: Drug uptake in ICR mouse kidney at 370 kBq/100 ul, iv at 60 mins by gamma-counting analysis; assay type: ADME, organism-based; conditions: in vivo, 1 h; method in brief: as §1
Kidney [6] = assay: Drug uptake in ICR mouse kidney at 370 kBq/100 ul, iv at 10 mins by gamma-counting analysis; assay type: ADME, organism-based; conditions: in vivo; method in brief: as §1
Brain [7] = assay: Drug uptake in healthy human brain at 370 KBq/100 ul after 1 hr by autoradiographic analysis; assay type: ADME, tissue-based; conditions: in vitro
Bone [8] = assay: Drug uptake in ICR mouse bone at 370 kBq/100 ul, iv at 60 mins by gamma-counting analysis; assay type: ADME, organism-based, Bone element; conditions: in vivo, 1 h; method in brief: as §1
Brain [9] = assay: Ratio of drug uptake in brain at 2 mins to drug uptake in brain at 60 mins in ICR mouse at 370 KBq/100 ul, iv; assay type: ADME, organism-based; conditions: in vivo
Method in brief: (§2)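 Normal male ICR mice (5 weeks, about 20 g) received the ¹⁸F tracer in saline (370 KBq per 100 μL) by tail-vein injection. Groups of n = 5 were killed at 2, 10, 30 and 60 min. Organs were removed, weighed and γ-counted against diluted aliquots of the injectate, giving % dose per gram. Stomach and intestine were expressed per organ. The brain ratio is 2 min/60 min uptake. Values are mean ± SD.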

Liver [10] = assay: Drug uptake in ICR mouse liver at 370 kBq/100 ul, iv at 10 mins by gamma-counting analysis; assay type: ADME, organism-based; conditions: in vivo; method in brief: as §1
Intestine [11] = assay: Drug uptake in ICR mouse intestine assessed per organ at 370 kBq/100 ul, iv at 60 mins by gamma-counting analysis; assay type: ADME, organism-based; conditions: in vivo, 1 h
Method in brief: (§3)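 Male ICR mice (5 weeks, about 20 g) got 18F tracer in saline (370 KBq per 100 μL) via tail vein; n = 5 per time point, killed at 2, 10, 30, 60 min. Organs removed and γ-counted against diluted injectate; expressed as % injected dose per organ.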

Brain [12] = assay: Drug uptake in ICR mouse brain at 370 kBq/100 ul, iv at 30 mins by gamma-counting analysis; assay type: ADME, organism-based; conditions: in vivo, 0.5 h; method in brief: as §1
Stomach [13] = assay: Drug uptake in ICR mouse stomach assessed per organ at 370 kBq/100 ul, iv at 2 mins by gamma-counting analysis; assay type: ADME, organism-based; conditions: in vivo; method in brief: as §3
Bone [14] = assay: Drug uptake in ICR mouse bone at 370 kBq/100 ul, iv at 30 mins by gamma-counting analysis; assay type: ADME, organism-based, Bone element; conditions: in vivo, 0.5 h; method in brief: as §1
Kidney [15] = assay: Drug uptake in ICR mouse kidney at 370 kBq/100 ul, iv at 30 mins by gamma-counting analysis; assay type: ADME, organism-based; conditions: in vivo, 0.5 h; method in brief: as §1
Brain [16] = assay: Drug uptake in ICR mouse brain at 370 kBq/100 ul, iv at 10 mins by gamma-counting analysis; assay type: ADME, organism-based; conditions: in vivo; method in brief: as §1
Brain [17] = assay: Drug uptake in wild type C57BL6 mouse brain at 370 KBq/100 ul after 1 hr by autoradiographic analysis; assay type: ADME, tissue-based; conditions: in vitro
Method in brief: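 Paraffin brain sections from 12-month-old male control C57BL6 mice were deparaffinized through xylene and graded ethanol, then held in PBS (0.2 M, pH 7.4) for 30 min. They were incubated with the ¹⁸F tracer (370 KBq per 100 μL) for 1 h at room temperature. Sections were washed in 40% EtOH, rinsed with water for 1 min, dried, and exposed to a phosphor plate for 2 h. The same sections were then stained with thioflavin S.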

Lung [18] = assay: Drug uptake in ICR mouse lung at 370 kBq/100 ul, iv at 10 mins by gamma-counting analysis; assay type: ADME, organism-based; conditions: in vivo; method in brief: as §1
Blood [19] = assay: Drug uptake in ICR mouse blood at 370 kBq/100 ul, iv at 2 mins by gamma-counting analysis; assay type: ADME, organism-based; conditions: in vivo; method in brief: as §1
Brain [20] = assay: Drug uptake in ICR mouse brain at 370 kBq/100 ul, iv at 60 mins by gamma-counting analysis; assay type: ADME, organism-based; conditions: in vivo, 1 h; method in brief: as §1
Intestine [21] = assay: Drug uptake in ICR mouse intestine assessed per organ at 370 kBq/100 ul, iv at 30 mins by gamma-counting analysis; assay type: ADME, organism-based; conditions: in vivo, 0.5 h; method in brief: as §3
Blood [22] = assay: Drug uptake in ICR mouse blood at 370 kBq/100 ul, iv at 60 mins by gamma-counting analysis; assay type: ADME, organism-based; conditions: in vivo, 1 h; method in brief: as §1
Spleen [23] = assay: Drug uptake in ICR mouse spleen at 370 kBq/100 ul, iv at 30 mins by gamma-counting analysis; assay type: ADME, organism-based; conditions: in vivo, 0.5 h; method in brief: as §1
Bone [24] = assay: Drug uptake in ICR mouse bone at 370 kBq/100 ul, iv at 10 mins by gamma-counting analysis; assay type: ADME, organism-based, Bone element; conditions: in vivo; method in brief: as §1
Kidney [25] = assay: Drug uptake in ICR mouse kidney at 370 kBq/100 ul, iv at 2 mins by gamma-counting analysis; assay type: ADME, organism-based; conditions: in vivo; method in brief: as §1
Heart [26] = assay: Drug uptake in ICR mouse heart at 370 kBq/100 ul, iv at 2 mins by gamma-counting analysis; assay type: ADME, organism-based; conditions: in vivo; method in brief: as §1
Blood [27] = assay: Drug uptake in ICR mouse blood at 370 kBq/100 ul, iv at 30 mins by gamma-counting analysis; assay type: ADME, organism-based; conditions: in vivo, 0.5 h; method in brief: as §1
Intestine [28] = assay: Drug uptake in ICR mouse intestine assessed per organ at 370 kBq/100 ul, iv at 10 mins by gamma-counting analysis; assay type: ADME, organism-based; conditions: in vivo; method in brief: as §3
Heart [29] = assay: Drug uptake in ICR mouse heart at 370 kBq/100 ul, iv at 60 mins by gamma-counting analysis; assay type: ADME, organism-based; conditions: in vivo, 1 h; method in brief: as §1
Stomach [30] = assay: Drug uptake in ICR mouse stomach assessed per organ at 370 kBq/100 ul, iv at 60 mins by gamma-counting analysis; assay type: ADME, organism-based; conditions: in vivo, 1 h; method in brief: as §2
Stomach [31] = assay: Drug uptake in ICR mouse stomach assessed per organ at 370 kBq/100 ul, iv at 30 mins by gamma-counting analysis; assay type: ADME, organism-based; conditions: in vivo, 0.5 h; method in brief: as §3
Bone [32] = assay: Drug uptake in ICR mouse bone at 370 kBq/100 ul, iv at 2 mins by gamma-counting analysis; assay type: ADME, organism-based, Bone element; conditions: in vivo; method in brief: as §1
Heart [33] = assay: Drug uptake in ICR mouse heart at 370 kBq/100 ul, iv at 10 mins by gamma-counting analysis; assay type: ADME, organism-based; conditions: in vivo; method in brief: as §1
Liver [34] = assay: Drug uptake in ICR mouse liver at 370 kBq/100 ul, iv at 60 mins by gamma-counting analysis; assay type: ADME, organism-based; conditions: in vivo, 1 h; method in brief: as §1
Liver [35] = assay: Drug uptake in ICR mouse liver at 370 kBq/100 ul, iv at 2 mins by gamma-counting analysis; assay type: ADME, organism-based; conditions: in vivo; method in brief: as §1
Spleen [36] = assay: Drug uptake in ICR mouse spleen at 370 kBq/100 ul, iv at 10 mins by gamma-counting analysis; assay type: ADME, organism-based; conditions: in vivo; method in brief: as §1
Lung [37] = assay: Drug uptake in ICR mouse lung at 370 kBq/100 ul, iv at 2 mins by gamma-counting analysis; assay type: ADME, organism-based; conditions: in vivo; method in brief: as §1
Spleen [38] = assay: Drug uptake in ICR mouse spleen at 370 kBq/100 ul, iv at 2 mins by gamma-counting analysis; assay type: ADME, organism-based; conditions: in vivo; method in brief: as §1
[39] = n-Octanol-PBS buffer partition coefficient, log D of the compound at 1.5 MBq after 3 mins at pH 7.4; assay type: physicochemical
Method in brief: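 The tracer was partitioned between n-octanol and PBS by vortexing for 3 min at room temperature, then centrifuged for 5 min at 3000 rpm. Samples of the octanol (50 μL) and aqueous (500 μL) layers were counted. log D is the log of the octanol/PBS counts-per-gram ratio. The octanol layer was repartitioned until values were consistent. Measured in triplicate and repeated three times.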

Stomach [40] = assay: Drug uptake in ICR mouse stomach assessed per organ at 370 kBq/100 ul, iv at 10 mins by gamma-counting analysis; assay type: ADME, organism-based; conditions: in vivo; method in brief: as §3
Heart [41] = assay: Drug uptake in ICR mouse heart at 370 kBq/100 ul, iv at 30 mins by gamma-counting analysis; assay type: ADME, organism-based; conditions: in vivo, 0.5 h; method in brief: as §1
Lung [42] = assay: Drug uptake in ICR mouse lung at 370 kBq/100 ul, iv at 30 mins by gamma-counting analysis; assay type: ADME, organism-based; conditions: in vivo, 0.5 h; method in brief: as §1
Intestine [43] = assay: Drug uptake in ICR mouse intestine assessed per organ at 370 kBq/100 ul, iv at 2 mins by gamma-counting analysis; assay type: ADME, organism-based; conditions: in vivo; method in brief: as §3
Lung [44] = assay: Drug uptake in ICR mouse lung at 370 kBq/100 ul, iv at 60 mins by gamma-counting analysis; assay type: ADME, organism-based; conditions: in vivo, 1 h; method in brief: as §1
Spleen [45] = assay: Drug uptake in ICR mouse spleen at 370 kBq/100 ul, iv at 60 mins by gamma-counting analysis; assay type: ADME, organism-based; conditions: in vivo, 1 h; method in brief: as §1

**Q.** What does the source list for `CNc1ccc(-c2nc3cc(OCCOCCOCC[18F])ccc3o2)cn1`?
**A.** Drug uptake (Brain [1]): 4.05 % ID/g; Drug uptake (Liver [2]): 6.47 % ID/g; Ki [3]: 76.9 nM; Drug uptake (Blood [4]): 3.04 % ID/g; Drug uptake (Kidney [5]): 2.54 % ID/g; Drug uptake (Kidney [6]): 4.79 % ID/g; Drug uptake (Brain [7]): Not Active; Drug uptake (Bone [8]): 3.93 % ID/g; Ratio (Brain [9]): 2.28; Drug uptake (Liver [10]): 9.32 % ID/g; Drug uptake (Intestine [11]): 25.16 %ID; Drug uptake (Brain [12]): 2.06 % ID/g; Drug uptake (Stomach [13]): 5.08 %ID; Drug uptake (Bone [14]): 2.46 % ID/g; Drug uptake (Kidney [15]): 3.73 % ID/g; Drug uptake (Brain [16]): 2.05 % ID/g; Drug uptake (Brain [17]): Not Active; Drug uptake (Lung [18]): 3.15 % ID/g; Drug uptake (Blood [19]): 5.07 % ID/g; Drug uptake (Brain [20]): 1.78 % ID/g; Drug uptake (Intestine [21]): 28.65 %ID; Drug uptake (Blood [22]): 2.74 % ID/g; Drug uptake (Spleen [23]): 2.18 % ID/g; Drug uptake (Bone [24]): 1.92 % ID/g; Drug uptake (Kidney [25]): 8.51 % ID/g; Drug uptake (Heart [26]): 5.5 % ID/g; Drug uptake (Blood [27]): 3.16 % ID/g; Drug uptake (Intestine [28]): 22.9 %ID; Drug uptake (Heart [29]): 2.5 % ID/g; Drug uptake (Stomach [30]): 12.02 %ID; Drug uptake (Stomach [31]): 12.93 %ID; Drug uptake (Bone [32]): 1.75 % ID/g; Drug uptake (Heart [33]): 3.35 % ID/g; Drug uptake (Liver [34]): 4.21 % ID/g; Drug uptake (Liver [35]): 14.22 % ID/g; Drug uptake (Spleen [36]): 2.64 % ID/g; Drug uptake (Lung [37]): 5.3 % ID/g; Drug uptake (Spleen [38]): 4.13 % ID/g; logD at 0.05 h [39]: 2.86; Drug uptake (Stomach [40]): 12.32 %ID; Drug uptake (Heart [41]): 3.16 % ID/g; Drug uptake (Lung [42]): 2.81 % ID/g; Drug uptake (Intestine [43]): 10.81 %ID; Drug uptake (Lung [44]): 2.34 % ID/g; Drug uptake (Spleen [45]): 1.79 % ID/g
